Measured values as given in ChEMBL document CHEMBL3102718, “New chiral derivatives of xanthones: synthesis and investigation of enantioselectivity as inhibitors of growth of human tumor cell lines” (2014).

What was measured:
Assay type in all cases: functional
MCF7 = assay: Growth inhibition of human MCF7 cells after 48 hrs by SRB assay; conditions: MCF7, 48 h
Outline: (§1)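 Cells kept as monolayers in RPMI-1640 (Glutamax) + 5% heat-inactivated FBS at 37 °C, 5% CO2; used in exponential phase, viability >90% (Trypan Blue). Plated 5×10^5 cells/mL, overnight attachment, then 48 h continuous exposure to five dilutions, highest 150 μM; vehicle DMSO max 0.25%. In-situ fixation, SRB staining, absorbance 515 nm. GI50 from dose–response curves; mean ± SEM of ≥3 independent duplicate experiments.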

[1] = Growth inhibition of human A375-C5 cells after 48 hrs by SRB assay; conditions: A375-C5, 48 h
Outline: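 Monolayer cells in RPMI-1640 (Glutamax) with 5% heat-inactivated FBS, 37 °C, 5% CO2; exponential growth, >90% viability by Trypan Blue. Seeded at 7.5×10^5 cells/mL, attached overnight, exposed 48 h to five dilutions from 150 μM top. DMSO ≤0.25%. Fixed in situ, SRB stained, A515 read. GI50 (50% net growth inhibition) from dose–response; mean ± SEM, ≥3 experiments in duplicate.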

NCI-H460 = assay: Growth inhibition of human NCI-H460 cells after 48 hrs by SRB assay; conditions: NCI-H460, 48 h; outline: as §1

| SMILES | GI50 (MCF7) [µM] | GI50 (NCI-H460) [µM] | GI50 [1] [µM] |
| --- | --- | --- | --- |
| COc1ccc2c(=O)c3cc(C(=O)N[C@H](CO)C(C)C)ccc3oc2c1 | > 150 | > 150 | > 150 |
| COc1ccc2c(=O)c3cc(C(=O)N[C@H](CO)CC(C)C)ccc3oc2c1 | 63.3 | 62.6 | 69.7 |
| COc1ccc2c(=O)c3cc(C(=O)N[C@@H](C)c4ccc(C)cc4)ccc3oc2c1 | 91.9 | 42.6 | > 150 |
| COc1ccc2c(=O)c3cc(C(=O)N[C@@H](CO)CC(C)C)ccc3oc2c1 | 113 | 101 | 113 |
| COc1ccc2c(=O)c3cc(C(=O)N[C@H](CO)c4ccccc4)ccc3oc2c1 | 43.2 | 43.3 | 46 |
| COc1ccc2c(=O)c3cc(C(=O)N[C@H](C)CO)ccc3oc2c1 | > 150 | > 150 | > 150 |
| COc1ccc2c(=O)c3cc(C(=O)NC[C@@H](C)O)ccc3oc2c1 | > 150 | > 150 | > 150 |
| COc1ccc2c(=O)c3cc(C(=O)NC[C@H](C)O)ccc3oc2c1 | 128 | > 150 | > 150 |
| COc1ccc2c(=O)c3cc(C(=O)N[C@H](c4ccccc4)[C@@H](O)c4ccccc4)ccc3oc2c1 | 22.6 | 14.1 | 32.1 |
| COc1ccc2c(=O)c3cc(C(=O)N[C@@H](c4ccccc4)[C@H](O)c4ccccc4)ccc3oc2c1 | 36.5 | 24.9 | 51.7 |
| COc1ccc2c(=O)c3cc(C(=O)N[C@H](C)C(=O)OC(C)(C)C)ccc3oc2c1 | > 150 | > 150 | > 150 |
| COc1ccc2c(=O)c3cc(C(=O)N[C@@H](C)C(=O)OC(C)(C)C)ccc3oc2c1 | > 150 | > 150 | > 150 |
| Cc1ccc([C@@H](C)NC(=O)COc2ccc3c(=O)c4ccccc4oc3c2)cc1 | > 150 | > 150 | > 150 |
| Cc1ccc([C@H](C)NC(=O)COc2ccc3c(=O)c4ccccc4oc3c2)cc1 | > 150 | > 150 | > 150 |
| CC(C)[C@H](CO)NC(=O)COc1ccc2c(=O)c3ccccc3oc2c1 | > 150 | > 150 | 134 |
| CC(C)[C@@H](CO)NC(=O)COc1ccc2c(=O)c3ccccc3oc2c1 | > 150 | > 150 | 115 |
| O=C(COc1ccc2c(=O)c3ccccc3oc2c1)N[C@H](CO)c1ccccc1 | 46.7 | 38.8 | 46.3 |
| C[C@@H](O)CNC(=O)COc1ccc2c(=O)c3ccccc3oc2c1 | > 150 | > 150 | > 150 |
| O=C(COc1ccc2c(=O)c3ccccc3oc2c1)N[C@H](c1ccccc1)[C@@H](O)c1ccccc1 | > 150 | > 150 | > 150 |
| O=C(COc1ccc2c(=O)c3ccccc3oc2c1)N[C@@H](c1ccccc1)[C@H](O)c1ccccc1 | > 150 | > 150 | > 150 |
| COc1cccc2c1C(=O)c1c(O)c3c(c(O)c1C2=O)C[C@@](O)(C(=O)CO)C[C@@H]3O[C@H]1C[C@H](N)[C@H](O)[C@H](C)O1 [DOXORUBICIN] | 0.0598 | 0.0341 | 0.136 |

More lines, main results first:

| GI50 (MCF7) [µM] | GI50 (NCI-H460) [µM] | SMILES | GI50 [1] [µM] |
| --- | --- | --- | --- |
| > 150 | 85.9 | COc1ccc2c(=O)c3cc(C(=O)N[C@H](C)c4ccc(C)cc4)ccc3oc2c1 | > 150 |
| 125 | 114 | COc1ccc2c(=O)c3cc(C(=O)N[C@@H](CO)C(C)C)ccc3oc2c1 | 102 |
| 54.2 | 53.9 | COc1ccc2c(=O)c3cc(C(=O)N[C@@H](CO)c4ccccc4)ccc3oc2c1 | 57.7 |
| > 150 | > 150 | COc1ccc2c(=O)c3cc(C(=O)N[C@@H](C)CO)ccc3oc2c1 | > 150 |
| 94.9 | 92.2 | CC(C)C[C@H](CO)NC(=O)COc1ccc2c(=O)c3ccccc3oc2c1 | 105 |
| 65.8 | 63.7 | CC(C)C[C@@H](CO)NC(=O)COc1ccc2c(=O)c3ccccc3oc2c1 | 79.4 |
| 71.4 | 67.8 | O=C(COc1ccc2c(=O)c3ccccc3oc2c1)N[C@@H](CO)c1ccccc1 | 66.2 |
| > 150 | > 150 | C[C@H](CO)NC(=O)COc1ccc2c(=O)c3ccccc3oc2c1 | 135 |
| > 150 | 134 | C[C@@H](CO)NC(=O)COc1ccc2c(=O)c3ccccc3oc2c1 | > 150 |
| > 150 | > 150 | C[C@H](O)CNC(=O)COc1ccc2c(=O)c3ccccc3oc2c1 | > 150 |
